# Source: ChEMBL document CHEMBL4346706, “Anti-trypanosomal activity of doubly modified salinomycin derivatives” (Eur J Med Chem, 2019)
# Active and inactive are the calls of the source. The rule behind the calls is not given here.
# Legend:
# [1] = Selectivity index, ratio of GI50 for human HL60 cells to GI50 for bloodstream form of Trypanosoma brucei 427-221a; assay type: toxicity; settings: read-out: RatioGI50
# [2] = Cytotoxicity against human HL60 cells assessed as growth inhibition after 24 hrs by resazurin dye based assay; assay type: cell-based, HL-60
# How it was run: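 HL-60 cells seeded at 5 × 10^4 ml^-1 in Baltz medium with 16.7% heat-inactivated bovine serum, 0.9% DMSO. 37 °C, 5% CO2. Tenfold dilutions from 100 μM to 1 pM. After 24 h, resazurin added and incubation continued a further 48 h. Absorbance read at 570 nm, reference 630 nm. GI50 by linear interpolation against DMSO-only wells. Mean ± SD of three independent experiments.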
# Trypanosoma brucei [3] = assay: Antitrypanosomal activity against bloodstream form of Trypanosoma brucei 427-221a assessed as growth inhibition measured after 72 hrs by resazurin dye based assay
# Trypanosoma brucei [4] = assay: Antitrypanosomal activity against bloodstream form of Trypanosoma brucei 427-221a assessed as increase in iono-phoresis by measuring cell swelling at 100 uM measured every 10 mins for 1 hr by light scattering based microplate reader analysis; assay type: functional, organism-based
# How it was run: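 Light-scattering swelling assay. Bloodstream forms at 5 × 10^7 cells ml^-1 in Baltz medium with 100 μM ionophore and 0.9% DMSO; controls had DMSO only. Absorbance at 490 nm read every 10 min for one hour. A fall in absorbance is taken as a rise in cell volume. Means of three experiments.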
# [5] = Antiproliferative activity against human HMLER cells assessed as reduction in cell viability after 72 hrs by Cell-Titer Blue reagent based fluorescence microplate reader analysis; assay type: functional
Compound,GI50 (Trypanosoma brucei [3]) [µM],selectivity ratio [1],GI50 at 24 h [2] [µM],Activity (Trypanosoma brucei [4]),IC50 [5] [µM]
CC[C@@H](C(=O)[C@@H](C)[C@@H](O)[C@H](C)[C@@H]1O[C@@H]([C@@H](CC)C(=O)NCCc2ccc(F)cc2)CC[C@@H]1C)[C@H]1O[C@]2(C=C[C@@H](O)[C@]3(CC[C@@](C)([C@H]4CC[C@](O)(CC)[C@H](C)O4)O3)O2)[C@H](C)C[C@@H]1C,2.87,4,11.6,–,–
Cc1ccc(C(=O)Nc2ccc(S(=O)(=O)O)c3cc(S(=O)(=O)O)cc(S(=O)(=O)O)c23)cc1NC(=O)c1cccc(NC(=O)Nc2cccc(C(=O)Nc3cc(C(=O)Nc4ccc(S(=O)(=O)O)c5cc(S(=O)(=O)O)cc(S(=O)(=O)O)c45)ccc3C)c2)c1 [SURAMIN],0.032,> 3120,> 100,–,–
CC[C@@H](C(=O)[C@@H](C)[C@@H](O)[C@H](C)[C@@H]1O[C@@H]([C@@H](CC)C(=O)OCC(F)(F)F)CC[C@@H]1C)[C@H]1O[C@]2(C=CC(=O)[C@]3(CC[C@@](C)([C@H]4CC[C@](O)(CC)[C@H](C)O4)O3)O2)[C@H](C)C[C@@H]1C,3.01,> 33.2,> 100,–,–
C#CCOC(=O)[C@H](CC)[C@H]1CC[C@H](C)[C@H]([C@@H](C)[C@H](O)[C@H](C)C(=O)[C@H](CC)[C@H]2O[C@]3(C=CC(=O)[C@]4(CC[C@@](C)([C@H]5CC[C@](O)(CC)[C@H](C)O5)O4)O3)[C@H](C)C[C@@H]2C)O1,3.03,9.8,29.6,–,–
C#CCN[C@@H]1C=C[C@]2(O[C@H]([C@@H](CC)C(=O)[C@@H](C)[C@@H](O)[C@H](C)[C@@H]3O[C@@H]([C@@H](CC)C(=O)O)CC[C@@H]3C)[C@@H](C)C[C@H]2C)O[C@@]12CC[C@@](C)([C@H]1CC[C@](O)(CC)[C@H](C)O1)O2,0.035,300,10.5,Active,0.1
C#CCNC(=O)[C@H](CC)[C@H]1CC[C@H](C)[C@H]([C@@H](C)[C@H](O)[C@H](C)C(=O)[C@H](CC)[C@H]2O[C@]3(C=C[C@@H](NCC#C)[C@]4(CC[C@@](C)([C@H]5CC[C@](O)(CC)[C@H](C)O5)O4)O3)[C@H](C)C[C@@H]2C)O1,3.04,12.8,38.9,–,–
C#CCNC(=O)[C@H](CC)[C@H]1CC[C@H](C)[C@H]([C@@H](C)[C@H](O)[C@H](C)C(=O)[C@H](CC)[C@H]2O[C@]3(C=CC(=O)[C@]4(CC[C@@](C)([C@H]5CC[C@](O)(CC)[C@H](C)O5)O4)O3)[C@H](C)C[C@@H]2C)O1,3.18,12.1,38.6,–,–
CC[C@@H](C(=O)[C@@H](C)[C@@H](O)[C@H](C)[C@@H]1O[C@@H]([C@@H](CC)C(=O)NCCc2ccc(F)cc2)CC[C@@H]1C)[C@H]1O[C@]2(C=CC(=O)[C@]3(CC[C@@](C)([C@H]4CC[C@](O)(CC)[C@H](C)O4)O3)O2)[C@H](C)C[C@@H]1C,2.99,31.7,94.7,–,–
CC[C@@H](C(=O)[C@@H](C)[C@@H](O)[C@H](C)[C@@H]1O[C@@H]([C@@H](CC)C(=O)O)CC[C@@H]1C)[C@H]1O[C@]2(C=C[C@@H](O)[C@]3(CC[C@@](C)([C@H]4CC[C@](O)(CC)[C@H](C)O4)O3)O2)[C@H](C)C[C@@H]1C [SALINOMYCIN],0.21,31.6,6.63,–,–
C#CCNC(=O)[C@H](CC)[C@H]1CC[C@H](C)[C@H]([C@@H](C)[C@H](O)[C@H](C)C(=O)[C@H](CC)[C@H]2O[C@]3(C=C[C@@H](O)[C@]4(CC[C@@](C)([C@H]5CC[C@](O)(CC)[C@H](C)O5)O4)O3)[C@H](C)C[C@@H]2C)O1,3.06,11.6,35.5,–,–
CC[C@@H](C(=O)[C@@H](C)[C@@H](O)[C@H](C)[C@@H]1O[C@@H]([C@@H](CC)C(=O)O)CC[C@@H]1C)[C@H]1O[C@]2(C=CC(=O)[C@]3(CC[C@@](C)([C@H]4CC[C@](O)(CC)[C@H](C)O4)O3)O2)[C@H](C)C[C@@H]1C,0.037,252,9.21,Active,–

# Continued, in another order:
GI50 (Trypanosoma brucei [3]) [µM],Compound,selectivity ratio [1],GI50 at 24 h [2] [µM],Activity (Trypanosoma brucei [4]),IC50 [5] [µM]
2.9,CC[C@@H](C(=O)[C@@H](C)[C@@H](O)[C@H](C)[C@@H]1O[C@@H]([C@@H](CC)C(=O)OCC(F)(F)F)CC[C@@H]1C)[C@H]1O[C@]2(C=C[C@@H](O)[C@]3(CC[C@@](C)([C@H]4CC[C@](O)(CC)[C@H](C)O4)O3)O2)[C@H](C)C[C@@H]1C,11.2,32.5,–,–
0.17,CC[C@@H](C(=O)[C@@H](C)[C@@H](O)[C@H](C)[C@@H]1O[C@@H]([C@@H](CC)C(=O)ONC(=O)c2ccccc2)CC[C@@H]1C)[C@H]1O[C@]2(C=C[C@@H](O)[C@]3(CC[C@@](C)([C@H]4CC[C@](O)(CC)[C@H](C)O4)O3)O2)[C@H](C)C[C@@H]1C,21.1,3.58,–,–
2.93,C#CCOC(=O)[C@H](CC)[C@H]1CC[C@H](C)[C@H]([C@@H](C)[C@H](O)[C@H](C)C(=O)[C@H](CC)[C@H]2O[C@]3(C=C[C@@H](O)[C@]4(CC[C@@](C)([C@H]5CC[C@](O)(CC)[C@H](C)O5)O4)O3)[C@H](C)C[C@@H]2C)O1,10.2,30,–,–
0.035,CC[C@@H](C(=O)[C@@H](C)[C@@H](O)[C@H](C)[C@@H]1O[C@@H]([C@@H](CC)C(=O)ONC(=O)c2ccccc2O)CC[C@@H]1C)[C@H]1O[C@]2(C=C[C@@H](O)[C@]3(CC[C@@](C)([C@H]4CC[C@](O)(CC)[C@H](C)O4)O3)O2)[C@H](C)C[C@@H]1C,60.6,2.12,inactive,–
0.032,CC[C@@H](C(=O)[C@@H](C)[C@@H](O)[C@H](C)[C@@H]1O[C@@H]([C@@H](CC)C(=O)ONC(=O)c2ccccc2)CC[C@@H]1C)[C@H]1O[C@]2(C=CC(=O)[C@]3(CC[C@@](C)([C@H]4CC[C@](O)(CC)[C@H](C)O4)O3)O2)[C@H](C)C[C@@H]1C,70,2.24,inactive,–
0.034,CC[C@@H](C(=O)[C@@H](C)[C@@H](O)[C@H](C)[C@@H]1O[C@@H]([C@@H](CC)C(=O)ONC(=O)c2ccccc2O)CC[C@@H]1C)[C@H]1O[C@]2(C=CC(=O)[C@]3(CC[C@@](C)([C@H]4CC[C@](O)(CC)[C@H](C)O4)O3)O2)[C@H](C)C[C@@H]1C,56.8,1.93,inactive,–
